Measurements published in ChEMBL document CHEMBL1132497, “Synthesis and SAR of adatanserin: novel adamantyl aryl- and heteroarylpiperazines with dual serotonin 5-HT(1A) and 5-HT(2) activity as potential anxiolytic and antidepressant agents” (J Med Chem, 1999).

Experiments:
[1] = target: T1, 5-hydroxytryptamine receptor 1A (Rattus norvegicus, UniProt P19327); assay: Antagonist activity against rat hippocampal tissue 5-hydroxytryptamine 1A receptor; assay type: functional, tissue-based, Hippocampus
T1 sequence (P19327 whole entry): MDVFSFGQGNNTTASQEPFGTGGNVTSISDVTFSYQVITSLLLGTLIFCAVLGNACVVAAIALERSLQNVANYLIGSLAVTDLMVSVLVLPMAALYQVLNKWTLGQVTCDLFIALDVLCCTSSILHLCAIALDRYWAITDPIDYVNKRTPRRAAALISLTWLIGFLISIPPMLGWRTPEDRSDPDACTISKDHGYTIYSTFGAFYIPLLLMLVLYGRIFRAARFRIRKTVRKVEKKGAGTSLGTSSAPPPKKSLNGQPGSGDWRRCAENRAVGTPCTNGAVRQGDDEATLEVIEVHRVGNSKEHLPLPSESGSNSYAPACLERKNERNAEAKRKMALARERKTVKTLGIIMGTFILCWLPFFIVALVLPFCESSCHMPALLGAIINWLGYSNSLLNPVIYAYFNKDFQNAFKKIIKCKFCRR

[2] = target: D(2) dopamine receptor (Rattus norvegicus) (UniProt P61169); assay: Inhibitory activity against Dopamine receptor D2 of rat limbic tissue at 1 uM; assay type: tissue-based; conditions: Limbic system
Chain of D(2) dopamine receptor (Rattus norvegicus) (P61169 whole entry): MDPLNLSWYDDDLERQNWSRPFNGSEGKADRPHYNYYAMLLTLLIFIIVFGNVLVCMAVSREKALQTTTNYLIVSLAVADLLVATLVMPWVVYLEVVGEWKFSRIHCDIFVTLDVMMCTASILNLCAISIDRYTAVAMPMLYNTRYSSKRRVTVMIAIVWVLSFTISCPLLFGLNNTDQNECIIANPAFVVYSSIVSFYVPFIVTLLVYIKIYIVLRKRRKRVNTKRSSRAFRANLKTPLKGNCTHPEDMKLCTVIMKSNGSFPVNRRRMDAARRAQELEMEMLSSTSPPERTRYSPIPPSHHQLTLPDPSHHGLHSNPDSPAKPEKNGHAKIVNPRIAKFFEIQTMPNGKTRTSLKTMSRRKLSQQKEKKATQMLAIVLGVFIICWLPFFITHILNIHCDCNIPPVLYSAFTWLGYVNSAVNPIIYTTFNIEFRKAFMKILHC

[3] = target: T2, 5-hydroxytryptamine receptor 1A (Rattus norvegicus) (UniProt P19327); assay: Inhibitory activity against 5-hydroxytryptamine 1A receptor of rat hippocampal tissue at 1 uM; assay type: tissue-based; conditions: Hippocampus
T2 sequence (whole entry): T1 sequence (P19327 whole entry)

[4] = target: Serotonin 2 (5-HT2) receptor (Rattus norvegicus, UniProt P30994+P08909+P14842); assay: Inhibitory activity against rat cortical 5-hydroxytryptamine 2 receptor; assay type: protein assay
In short: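 Cortical membranes from male Sprague–Dawley rats, incubated 15 min at 37 °C in 50 mM Tris pH 7.6 with 1.0 nM [3H]ketanserin and a range of drug concentrations. Nonspecific binding defined with 100 μM methysergide. Run by filtration and counting.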

Ki [1] | inhibition [2] | inhibition [3] | Ki [4] | Structure (SMILES)
0.03 µM |  |  |  | C[C@@]12C[C@@H]3C[C@@H](CC(CC(=O)NCCN4CCN(c5ncccn5)CC4)(C3)C1)C2
0.026 µM | 100% |  |  | COc1ccccc1N1CCN(CCCOC(=O)C23CC4C[C@@H](C[C@H]2C4)C3)CC1
 |  | 3% |  | O=C(NC12C[C@H]3C[C@@H](C1)C[C@@H](C2)C3)N1CCN(c2ncccn2)CC1
0.019 µM | 32% |  |  | O=C(NCCCN1CCN(c2cccc(Cl)c2)CC1)C12C[C@H]3C[C@@H](C1)C[C@@H](C2)C3
0.077 µM | 72% |  | 0.071 µM | O=C(NCCN1CCN(c2ncccn2)CC1)NC12C[C@H]3C[C@@H](C1)C[C@@H](C2)C3
0.131 µM | 14% |  | 0.047 µM | Cl.Cl.Cl.O=C(CCN1CCN(c2ncccn2)CC1)NC12C[C@H]3C[C@@H](C1)C[C@@H](C2)C3
0.01 µM | 31% |  | 0.0043 µM | Cl.Cl.O=C(NCCCN1CCN(c2cccc(Cl)c2)CC1)C12CC3CC(CC1C3)C2
0.045 µM | 38% |  | 0.277 µM | Cl.Cl.O=C(NCCCN1CCN(c2cccc(Cl)c2)CC1)NC12C[C@H]3C[C@@H](C1)C[C@@H](C2)C3
0.0007 µM | 94% |  | 0.0023 µM | Cl.Cl.O=C(NCCN1CCN(c2cccc(Cl)c2)CC1)C12CC3CC(CC1C3)C2
0.0024 µM | 67% |  | 0.262 µM | Cl.Cl.O=C(NCCN1CCN(c2ncccn2)CC1)C12CC3CC(CC1C3)C2
0.089 µM | 6% |  | 0.021 µM | Cl.Cl.O=C(NCCCN1CCN(c2ncccn2)CC1)C12C[C@H]3C[C@@H](C1)C[C@@H](C2)C3
 | 47% |  |  | O=C(OCCN1CCN(c2ncccn2)CC1)C12CC3CC(CC1C3)C2
 | 27% |  | 0.286 µM | Cl.Cl.O=C(NCCCN1CCN(c2ncccn2)CC1)C12CC3CC(CC1C3)C2
0.127 µM |  |  |  | CC(C)(CN1CCN(c2ncccn2)CC1)NC(=O)C12C[C@H]3C[C@@H](C1)C[C@@H](C2)C3
0.06 µM |  |  |  | CN(CCN1CCN(c2ncccn2)CC1)C(=O)C12C[C@H]3C[C@@H](C1)C[C@@H](C2)C3

Second part, the compound before the results:

Structure (SMILES) | Ki [1] | inhibition [2] | inhibition [3] | Ki [4]
C[C@@]12C[C@@H]3C[C@@H](CC(CC(=O)OCCCN4CCN(c5cccc(Cl)c5)CC4)(C3)C1)C2 |  |  | 58% | 
O=C(NC12C[C@H]3C[C@@H](C1)C[C@@H](C2)C3)N1CCN(c2cccc(Cl)c2)CC1 |  |  | 0% | 
CC(C)(CN1CCN(Cc2ccccc2)CC1)NC(=O)C12C[C@H]3C[C@@H](C1)C[C@@H](C2)C3 |  |  | 0% | 
O=C(NCCN1CCN(c2cccc(Cl)c2)CC1)NC12C[C@H]3C[C@@H](C1)C[C@@H](C2)C3 | 0.061 µM | 56% |  | 0.089 µM
C[C@H](CN1CCN(Cc2ccccc2)CC1)NC(=O)C12C[C@H]3C[C@@H](C1)C[C@@H](C2)C3 | 0.037 µM | 14% |  | 
COc1ccccc1N1CCN(CCCOC(=O)CC23C[C@H]4C[C@@H](C2)C[C@](C)(C4)C3)CC1 | 0.017 µM | 95% |  | 
C[C@@]12C[C@@H]3C[C@@H](CC(CC(=O)NCCN4CCN(c5cccc(Cl)c5)CC4)(C3)C1)C2 | 0.038 µM | 40% |  | 
COc1ccccc1N1CCN(CCOC(=O)C23CC4C[C@@H](C[C@H]2C4)C3)CC1 | 0.0048 µM | 100% |  | 
O=C(NCCN1CCN(Cc2ccccc2)CC1)C12C[C@H]3C[C@@H](C1)C[C@@H](C2)C3 | 0.046 µM | 8% |  | 
O=C(NCCN1CCN(c2ccc(Cl)cc2)CC1)C12C[C@H]3C[C@@H](C1)C[C@@H](C2)C3 | 0.096 µM |  |  | 
O=C(NC12C[C@H]3C[C@@H](C1)C[C@@H](C2)C3)OCCN1CCN(c2cccc(Cl)c2)CC1 | 0.076 µM | 36% |  | 
COc1ccccc1N1CCN(CCOC(=O)NC23C[C@H]4C[C@@H](C2)C[C@@H](C3)C4)CC1 | 0.04 µM | 95% |  | 
